# High-throughput results: PubChem BioAssay, The Scripps Research Institute Molecular Screening Center
# ABHD4 inh = inhibitors of mouse ABHD4 | inhibition, % at 8.92 µM | 0.54% of 370,000 active | purified mABHD4, FP-Rh probe fluorescence polarization;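 active = inhibition exceeding the mean over every tested compound plus 3 SD, cut at about 30% in these data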;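 also: 0% = plate median of compound wells and 100% = S159A mutant with DMSO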
#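 Test system: mABHD4 protein | Buffer or medium: HEPES pH 7.0 buffer, 150 mM NaCl, 0.01% Pluronic F-127 | Probe or stimulus: FP-Rh fluorescent activity-based probe, added after compound pre-incubation | Timing: Pre-incubation 45 min, probe exposure 60 min, at 25 °C | Technique: Fluorescence polarization, excitation 525 nm, emission 598 nm, BODIPY TMR filters | Repeats: Single well per compound (singlicate)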
# HTRA1 inhibitor = inhibitors of human serine peptidase HTRA1. Q92743. recombinant HTRA1, FP-rhodamine activity-based probe, fluorescence polarization. inhibition, % at 5.96 µM. 0.5% of 340,000 active. AID 504803; in the data active = inhibition above about 36%;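 also: 0% = enzyme with DMSO and 100% = wells lacking enzyme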
# Target sequence (Q92743 whole entry, looked up): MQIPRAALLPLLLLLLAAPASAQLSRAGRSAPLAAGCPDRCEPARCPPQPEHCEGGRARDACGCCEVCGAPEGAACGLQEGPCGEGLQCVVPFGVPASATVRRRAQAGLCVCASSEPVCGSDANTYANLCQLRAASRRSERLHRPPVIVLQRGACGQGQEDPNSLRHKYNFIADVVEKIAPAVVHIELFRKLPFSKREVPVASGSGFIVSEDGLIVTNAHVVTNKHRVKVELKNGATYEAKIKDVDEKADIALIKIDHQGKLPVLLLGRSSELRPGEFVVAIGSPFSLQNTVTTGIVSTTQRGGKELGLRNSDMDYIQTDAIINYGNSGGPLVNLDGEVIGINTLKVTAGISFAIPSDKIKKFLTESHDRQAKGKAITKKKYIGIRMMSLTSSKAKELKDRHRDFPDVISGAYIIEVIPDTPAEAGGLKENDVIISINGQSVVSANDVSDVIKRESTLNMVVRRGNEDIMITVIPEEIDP
# PRMT1 FP inh = PRMT1 (human) inhibition, primary screen; Q99873; recombinant PRMT1, activity-based probe fluorescence polarization; inhibition, % at 2.79 µM; 1.3% of 370,000 active;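 active = inhibition above about 21% made by adding two undisclosed values, limit read from the data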
# SIAE primary = human SIAE inhibition, primary screen | Q9HAT2 | 0.69% of 370,000 active | inhibition, % at 9.66 µM | SIAE FP-Rh probe binding, fluorescence polarization;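 active = inhibition above a cutoff: mean of compounds within the control limits plus 3 SD of those, cut at about 17% in these data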;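 also: 0% = plate median of compound wells and 100% = probe without SIAE protein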
# rCAG RNA binder = molecules binding r(CAG) RNA repeats; r(CAG) RNA repeat, TO-PRO-1 dye displacement fluorescence; inhibition, % at 3 µM; 1.3% of 370,000 active; AID 651821;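 active = inhibition above the plate cutoff, the mean of all test compounds on that plate plus 3 SD, cut at about 35% in these data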;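 also: 0% = DMSO alone and 100% = 100 µM mitoxantrone as full dye displacement; higher means more dye released from RNA so lower well fluorescence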
# rCAG binder conf = r(CAG) RNA repeat binding, confirmation; TO-PRO-1 dye displacement fluorescence; inhibition, % at 3 µM; shares compounds with rCAG RNA binder; 70% of 4,300 active; AID 652065;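 active = inhibition above a per-plate cutoff, the mean inhibition of sample wells plus 3 SD, cut at about 35% in these data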;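 also: loss of TO-PRO-1 fluorescence as compound displaces dye from 1x1 AA loop RNA; 0% = DMSO only wells and 100% = 100 µM mitoxantrone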
# dCAG dye counter = disrupts DNA CAG TO-PRO-1 complex, flagging rCAG hits; shares compounds with rCAG RNA binder; d(CAG) DNA oligo TO-PRO-1 dye displacement, fluorescence; inhibition, % at 3 µM; 94% of 4,300 active;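 active = inhibition above its plate's cutoff, the mean test-well inhibition plus 3 SD, cut at about 4.8% in these data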;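 also: 0% = DNA dye mix with DMSO and 100% = 100 µM mitoxantrone; hits displace the dye from DNA and so lower well fluorescence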
# DNA CAG DR = disrupts DNA CAG TO-PRO-1 complex in dose response | DNA CAG/GTC duplex TO-PRO-1 dye displacement fluorescence | 20% of 250 active | IC50, µM | shares compounds with rCAG RNA binder; in the data active = IC50 below about 10 µM
# An asterisk follows results filed as active; i = inactive; nt = no result shown. Sampled rows, rich in hits. Any-hit rate of the full collection: about 3.3%.
SMILES,ABHD4 inh,HTRA1 inhibitor,PRMT1 FP inh,SIAE primary,rCAG RNA binder,rCAG binder conf,dCAG dye counter,others
N#CCSc1n[nH]c2nc3c(c(=O)n12)C1(CCCC1)Cc1ccccc1-3,1,-4,9,6,50*,55*,18*,DNA CAG DR=i
COc1ccccc1C(=O)OCC(=O)c1ccc(CNC(C)=O)s1,-2,7,-5,-1,1,nt,nt,
O=C(N=Nc1c(O)[nH]c2ccccc12)c1cc(NS(=O)(=O)c2cccs2)cc(NS(=O)(=O)c2cccs2)c1,0,-10,0,-36,67*,73*,35*,
Cc1c(Cc2ccccc2)c(=O)oc2cc(OCC(=O)N[C@@H](Cc3ccccc3)C(=O)O)ccc12,10,-9,1,4,42*,45*,12*,
CCc1nnc(NS(=O)(=O)c2ccc(NC(=O)c3cc(Cl)ccc3Cl)cc2)s1,-11,-22,1,0,54*,36*,11*,
Cc1ccc(Cl)cc1N1CCN(C(=O)Cc2c(C(=O)O)[nH]c3ccc(Cl)cc23)CC1,-1,-39,-1,-9,74*,84*,55*,
O=C(Nc1ccccc1)Nc1nc(-c2ccccc2)cs1,3,-2,2,1,43*,12,15*,
O=C(COc1ccc(Cl)cc1)Nc1cc(NC(=O)COc2ccc(Cl)cc2)cc(C(=O)O)c1,-74,-94,4,-38,74*,82*,48*,
Cc1ccc(C)c(S(=O)(=O)Nc2ccccc2C(=O)Nc2ccc(S(=O)(=O)Nc3ncccn3)cc2)c1,7,1,-2,8,77*,51*,18*,
O=C(NCC[C@@H]1C[C@@H]2C=C[C@H]1C2)c1cc(COc2ccc(F)cc2F)on1,-14,-34,0,-3,-5,nt,nt,
COCCCNC(=O)C[C@H]1C[C@@]2(C(=O)OC)C(=C[C@H](C(C)(C)C)O[C@@H]2C)N(CCC2=CCCCC2)C1=O,-5,nt,-3,5,1,nt,nt,
COC(=O)c1cccc(N2C(=O)C(Cl)=C(N3CCOCC3)C2=O)c1,2,2,13,6,3,nt,nt,
Cc1[nH]c2ccccc2c1/C=N/Nc1ccc([N+](=O)[O-])cc1,-7,21,-2,4,56*,32,21*,
C=CCn1c(NC(=O)c2ccccc2Cl)c(C#N)c2nc3ccccc3nc21,-7,-1,0,-1,69*,67*,29*,
CCOc1cc(C(=O)Nc2ccc(S(=O)(=O)Nc3nnc(CC)s3)cc2)cc(OCC)c1OCC,-54,-16,-1,-10,63*,67*,28*,
CN(C)c1cccc(-c2cnc(N3CCC(C(N)=O)CC3)s2)c1,26,nt,3,7,nt,nt,nt,
Cc1cccc(-c2nnc(SCC(=O)NC3CCCC3)o2)c1,-6,-2,-2,-2,0,nt,nt,
COC(=O)c1sc(-c2ccc(C(C)(C)C)cc2)cc1NC(=O)COCC(=O)O,-16,nt,3,-24,64*,73*,31*,DNA CAG DR=9.1*
N#CC1=C2SCN(c3ccccc3)CN2C(=O)CC1c1ccccc1Cl (stereo unspecified),9,-11,20,4,19,nt,nt,
O=C(OCCN1CCCC12CCC(c1ccccc1)CC2)c1ccccc1 (stereo unspecified),2,nt,4,-2,1,nt,nt,
CCCNC(=O)c1ccccc1NS(=O)(=O)c1ccc(OC)c(OC)c1,-4,3,-1,-1,2,nt,nt,
CN(CC(=O)Nc1ccc(F)cc1)C(=O)c1ccccc1Sc1ccccc1C#N,1,-6,2,2,-2,nt,nt,
Cc1noc(NS(=O)(=O)c2ccc(NC(=O)CCC3CCCCC3)cc2)c1C,-7,-8,-1,2,45*,46*,8.6*,DNA CAG DR=>30
CCOC(=O)N1CCN(C(=O)C(NC(=O)c2ccc(C(C)(C)C)cc2)C(C)C)CC1 (stereo unspecified),2,10,-3,-2,0,nt,nt,
